Reference: ChEMBL document CHEMBL1151304, “Preparation and cytotoxic effect of ceanothic acid derivatives” (J Nat Prod, 1998)
In brackets after ≈: the same amount, converted by molar mass.

What was measured:
[1] = Cytotoxicity against human FS5 cells assessed as cell survival after 48 hrs by MTT assay relative to control; format: cell-based; set-up: concentration or dose not given beside the values; conditions: read-out: Survival
Summary of the method: (§1)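 FS-5 foreskin fibroblasts and HeLa cervical carcinoma cells were grown in DMEM with 10% heat-inactivated FCS, antibiotics and glutamine at 37 °C under 5% CO₂. They were seeded at 2 × 10⁴ cells/well and held 24 h, then exposed for 48 h to compound in medium with 2% FCS. MTT (5 mg/mL stock in PBS) went on for 4 h, then SDS/DMF lysis overnight, and A570 was read.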

OVCAR-3 [2] = test: Cytotoxicity against human OVCAR-3 cells assessed as cell survival after 48 hrs by MTT assay relative to control; format: functional; set-up: concentration or dose not given beside the values
Summary of the method: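 OVCAR-3 (human ovarian adenocarcinoma) cells were kept in RPMI 1640 with 10% heat-inactivated FCS, streptomycin, penicillin and 2 mM glutamine at 37 °C under 5% CO₂. They were seeded at 2 × 10⁴ cells/well and grown 24 h. The medium was then swapped for one holding compound and 2% FCS for 48 h. MTT (5 mg/mL stock in PBS) went on for 4 h in serum-free medium, then SDS/DMF lysis overnight, and absorbance was read at 570 nm.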

HeLa [3] = test: Cytotoxicity against human HeLa cells assessed as cell survival after 48 hrs by MTT assay relative to control; format: functional; set-up: concentration or dose not given beside the values; summary of the method: as §1
OVCAR-3 [4] = test: Cytotoxicity against human OVCAR-3 cells after 48 hrs by MTT assay; format: functional, cell-based; conditions: OVCAR-3, 48 h
Summary of the method: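 OVCAR-3 ovarian adenocarcinoma cells kept in RPMI 1640 with 10% heat-inactivated FCS, 100 µg/mL streptomycin, 100 IU/mL penicillin, 2 mM glutamine at 37 °C, 5% CO2. Plated at 2 × 10⁴ cells/well and cultured 24 h, then treated 48 h in 2% FCS medium. After washing, MTT incubation 4 h, overnight lysis in 20% SDS/50% DMF, absorbance at 570 nm.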

HeLa [5] = test: Cytotoxicity against human HeLa cells after 48 hrs by MTT assay; format: functional, cell-based
Summary of the method: (§2)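 FS-5 foreskin fibroblasts and HeLa cervical carcinoma cells grown in DMEM with 10% heat-inactivated FCS, penicillin, streptomycin, glutamine (37 °C, 5% CO2). Seeded at 2 × 10⁴ cells/well and left 24 h, then exposed 48 h to compounds in medium with 2% FCS. Washed, MTT added for 4 h at 37 °C, lysed overnight in SDS/DMF, A570 read.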

[6] = Cytotoxicity against human FS5 cells after 48 hrs by MTT assay; format: cell-based; conditions: FS5, 48 h; summary of the method: as §2
OVCAR-3 [7] = test: Cytotoxicity against human OVCAR-3 cells assessed as cell survival at 10 ug/ml after 48 hrs by MTT assay relative to control; format: functional; conditions: OVCAR-3, 48 h, read-out: Survival
[8] = Cytotoxicity against human FS5 cells assessed as cell survival at 10 ug/ml after 48 hrs by MTT assay relative to control; format: cell-based; conditions: read-out: Survival
HeLa [9] = test: Cytotoxicity against human HeLa cells assessed as cell survival at 10 ug/ml after 48 hrs by MTT assay relative to control; format: functional; conditions: read-out: Survival

Structure (SMILES)	viability at 48 h [1] [%]	Survival (OVCAR-3 [2]) [%]	Survival (HeLa [3]) [%]	IC50 (OVCAR-3 [4]) [µg/mL]	IC50 (HeLa [5]) [µg/mL]	IC50 [6] [µg/mL]	viability at 10 µg/mL (OVCAR-3 [7]) [%]	viability at 48 h, 10 ug/ml [8] [%]	viability at 10 µg/mL (HeLa [9]) [%]
C=C(C)[C@@H]1CC[C@]2(C(=O)O)CC[C@]3(C)[C@H](CC[C@@H]4[C@@]5(C)[C@@H](C(=O)O)[C@H](O)C(C)(C)[C@@H]5CC[C@]43C)[C@@H]12 [CEANOTHIC ACID]	81	68	65	–	–	–	–	–	–
C=C(C)[C@@H]1CC[C@]2(C(=O)O)CC[C@]3(C)[C@H](CC[C@@H]4[C@@]5(C)[C@@H](CO)[C@H](O)C(C)(C)[C@@H]5CC[C@]43C)[C@@H]12	43	25	22	–	–	–	–	–	–
C=C(C)[C@@H]1CC[C@]2(C(=O)O)CC[C@]3(C)[C@H](CC[C@@H]4[C@@]5(C)CC(=O)C(C)(C)[C@@H]5CC[C@]43C)[C@@H]12	16	0	4	2.8 (≈ 6.35 µM)	6.6 (≈ 15 µM)	11.3 (≈ 25.6 µM)	–	–	–
C=C(C)[C@@H]1CC[C@]2(C(=O)O)CC[C@]3(C)[C@H](CC[C@@H]4[C@@]5(C)CCC(C)(C)[C@@H]5CC[C@]43C)[C@@H]12	85	55	48	–	–	–	–	–	–
C=C(C)[C@@H]1CC[C@]2(C(=O)O)CC[C@]3(C)[C@H](CC[C@@H]4[C@@]5(C)C(C(=O)O)=CC(C)(C)[C@@H]5CC[C@]43C)[C@@H]12	87	51	50	–	–	–	–	–	–
C=C(C)[C@@H]1CC[C@]2(C(=O)O)CC[C@]3(C)[C@H](CC[C@@H]4[C@@]5(C)C=CC(C)(C)[C@@H]5CC[C@]43C)[C@@H]12	33	0	17	3.5 (≈ 8.24 µM)	7.1 (≈ 16.7 µM)	22.7 (≈ 53.5 µM)	–	–	–
C=C(C)[C@@H]1CC[C@]2(C(=O)O)CC[C@]3(C)[C@H](CC[C@@H]4[C@@]5(C)CC[C@H](O)C(C)(C)[C@@H]5CC[C@]43C)[C@@H]12 [BETULINIC ACID]	39	0	25	0.9 (≈ 1.97 µM)	0.8 (≈ 1.75 µM)	20.7 (≈ 45.3 µM)	–	–	–
COc1cccc2c1C(=O)c1c(O)c3c(c(O)c1C2=O)C[C@@](O)(C(=O)CO)C[C@@H]3O[C@H]1C[C@H](N)[C@H](O)[C@H](C)O1 [DOXORUBICIN]	–	–	–	–	–	–	21	56	19
C=C(C)[C@@H]1CC[C@]2(C(=O)O)CC[C@]3(C)[C@H](CC[C@@H]4[C@@]5(C)C[C@H](O)C(C)(C)[C@@H]5CC[C@]43C)[C@@H]12	67	0	18	4.7 (≈ 10.6 µM)	9.1 (≈ 20.6 µM)	29.6 (≈ 66.9 µM)	–	–	–
